“Also recorded” adds a separate entry of the source.
Tests used:
human melanopsin [1] = molecular target: T1, human melanopsin (Homo sapiens, UniProt Q9UHM6); assay: Radioligand binding with [^3H]2-AA41612 to CHO^Opn4 cell membranes; conditions: competition binding
T1 sequence (Q9UHM6 1-478): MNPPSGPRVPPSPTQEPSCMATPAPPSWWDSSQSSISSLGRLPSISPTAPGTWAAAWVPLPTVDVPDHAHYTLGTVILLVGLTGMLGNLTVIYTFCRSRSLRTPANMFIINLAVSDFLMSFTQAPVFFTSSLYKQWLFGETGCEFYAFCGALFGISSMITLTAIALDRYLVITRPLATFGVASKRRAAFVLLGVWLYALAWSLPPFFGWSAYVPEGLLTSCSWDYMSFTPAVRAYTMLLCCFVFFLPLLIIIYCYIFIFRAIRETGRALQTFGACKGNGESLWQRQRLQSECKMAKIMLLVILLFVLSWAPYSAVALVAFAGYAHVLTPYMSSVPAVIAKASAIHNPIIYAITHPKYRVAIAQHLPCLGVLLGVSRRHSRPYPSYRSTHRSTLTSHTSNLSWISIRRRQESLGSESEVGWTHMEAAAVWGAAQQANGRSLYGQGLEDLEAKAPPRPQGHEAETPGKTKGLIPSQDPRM
Outline: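 Membranes came from light-exposed CHO cells stably expressing human melanopsin. Cells were sonicated in ice-cold 20 mM Tris-HCl, 10 mM EDTA, pH 7.4, then spun at 200g for 5 min and 40,000g for 20 min at 4 °C, and washed. Assay buffer was 50 mM Tris-HCl, 1 mM EDTA, 5 mM MgSO4, pH 7.4. Saturation binding used increasing concentrations of [3H] radioligand. Competition binding used 300 pM radioligand against increasing competitor for 2 h in the dark at 25 °C. Reactions were filtered through PEI-treated glass fibre filters and counted by scintillation. Nonspecific binding was defined with 10 µM 9-cis retinal, and specific binding was taken as total minus nonspecific.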

human melanopsin [2] = molecular target: T1, human melanopsin; assay: Ca^2+ release assay in CHO^Opn4 cells; type: cell-based
mouse melanopsin = molecular target: T2, mouse melanopsin (Mus musculus, UniProt Q9QXZ9); assay: Melanopsin photocurrent in Xenopus oocytes; type: cell-based
T2 sequence (Q9QXZ9 1-521): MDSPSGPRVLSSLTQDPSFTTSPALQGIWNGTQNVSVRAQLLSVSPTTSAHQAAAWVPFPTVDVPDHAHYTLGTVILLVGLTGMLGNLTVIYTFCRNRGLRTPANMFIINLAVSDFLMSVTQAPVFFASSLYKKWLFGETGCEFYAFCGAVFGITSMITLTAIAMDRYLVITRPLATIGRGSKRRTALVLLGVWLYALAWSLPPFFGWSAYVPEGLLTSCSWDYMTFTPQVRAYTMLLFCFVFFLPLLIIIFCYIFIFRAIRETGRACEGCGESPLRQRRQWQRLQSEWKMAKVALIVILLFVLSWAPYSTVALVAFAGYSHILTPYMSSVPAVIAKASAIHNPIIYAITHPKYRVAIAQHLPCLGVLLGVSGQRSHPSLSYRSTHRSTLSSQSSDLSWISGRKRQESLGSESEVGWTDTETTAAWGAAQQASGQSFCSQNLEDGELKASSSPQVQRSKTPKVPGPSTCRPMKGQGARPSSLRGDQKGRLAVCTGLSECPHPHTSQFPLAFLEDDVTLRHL
Outline: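 Stage IV Xenopus oocytes injected with in vitro transcribed, polyadenylated mRNAs for mouse melanopsin, TrpC3, Gαq and Arrb1. Test compound was perfused for 3 min at increasing concentrations before 50 µM 11-cis retinal was added. Melanopsin photocurrent was recorded intracellularly in response to 60 s white light, averaged over n = 5 oocytes.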

[3] = Pharmacokinetics: retina and brain levels after IP dosing; type: in vivo; conditions: mice, 30 mg kg^−1 IP, within 2 h
Outline: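 Mice were dosed at 30 mg kg−1 IP, and retina and brain were sampled at several times afterwards. Frozen brains were homogenised in four volumes of 50% water/30% 2-propanol/20% DMSO and spiked with internal standard. Samples were centrifuged and the supernatant analysed by LC/MS/MS. Quantitation used a standard curve (0–5,000 ng/ml) prepared in homogenate.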

mice = assay: Pupillary light reflex; type: in vivo; conditions: 10^13 ph.cm^−2.s^−1
Outline: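 rd, WT and Opn4−/− mice carried an acrylic headpost and had at least 1 wk of recovery. Dark-adapted mice received vehicle or compound at 30 mg kg−1 IP 20 min before the first light, plus tropicamide in the left eye. The right eye was filmed under IR at 30 Hz. Each 5 min sequence was 1 min dark, 1 min 480 nm light (1 × 10^13 or 1 × 10^10 ph.cm−2.s−1), then 3 min dark. Sequences were repeated 19, 29 and 39 min post-injection. Pupil diameter was normalised to the mean of the first 20 s of darkness; n = 6–7.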

neonatal mice = assay: Negative phototaxis assay; type: in vivo; conditions: WT neonatal pups (P7-P9), 30 mg kg^−1 sub-cutaneous, 480 nm light
Outline: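 WT and Opn4−/− pups aged P7–P9 were tested once daily. Pups were dark-adapted for 1 h, then given vehicle or compound at 30 mg kg−1 s.c. Each pup wore a head reflective sticker and sat in a transparent tube for 10 min. After 5 min of darkness, the head end was lit with 480 nm light at 9.5 × 10^15 ph/cm2/s. IR video covered 2 min before and 5 min after light onset. Head distance was scored in 1 s bins, and mean activity was compared before and after light. Pups without any bin above 1.3 mm/bin before light were excluded.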

[4] = test system: 74 biological targets including GPCRs and ion channels; assay: Radioligand binding panel of 74 biological targets; conditions: 10 µM
rod/cone photoreceptors = assay: Electroretinogram; type: in vivo; conditions: WT C57BL/6J and Opn4^−/− mice, 30 mg kg^-1, recorded within 30 min of administration, versus vehicle

Hill slope, displacement of [^3H]2-AA41612 (human melanopsin [1])	IC50 (human melanopsin [2])	SMILES	IC50 (mouse melanopsin)	fraction cleared from the retina [3]	effect on PLR under high light intensity (mice; Wild type (WT) mice)	attenuation of pupil constriction in response to light (mice; adult rd mice, 30 mg kg^−1 i.p. 20 min prior)	slope of Schild regression (dose ratio) plot (human melanopsin [2]; versus 9-cis retinal, light-exposed CHO^Opn4 cells)	effect on light aversion (negative phototaxis) behavior (neonatal mice)	inhibition of radioligand binding to a panel of 74 biological targets [4]	effect on rod and rod/cone electroretinogram (rod/cone photoreceptors)
~1.0		CC1=C(/C=C/C(C)=C\C=C\C(C)=C\C=O)C(C)(C)CCC1 [9-cis retinal, reference compound]								
~1.0	15.8 ± 1.8 nM	COc1cc(Cl)c(S(=O)(=O)N2CCCCC2)cc1Cl [AA41612, 1-(2,5-Dichloro-4-methoxy-benzenesulfonyl)-piperidine]	20 nM							

SMILES	Hill slope, displacement of [^3H]2-AA41612 (human melanopsin [1])	IC50 (human melanopsin [2])	IC50 (mouse melanopsin)	fraction cleared from the retina [3]	effect on PLR under high light intensity (mice; Wild type (WT) mice)	attenuation of pupil constriction in response to light (mice; adult rd mice, 30 mg kg^−1 i.p. 20 min prior)	slope of Schild regression (dose ratio) plot (human melanopsin [2]; versus 9-cis retinal, light-exposed CHO^Opn4 cells)	effect on light aversion (negative phototaxis) behavior (neonatal mice)	inhibition of radioligand binding to a panel of 74 biological targets [4]	effect on rod and rod/cone electroretinogram (rod/cone photoreceptors)
COc1ccc(S(=O)(=O)N2CCCCC2)cc1C [AA92593, 1-((4-methoxy-3-methylphenyl)sulfonyl)piperidine]	~1.0		190 nM	> 95%	attenuated PLR	~ 50%	0.9	significantly reduced; also recorded: remarkably reduced light aversion behavior	failed to inhibit radioligand binding	no noticeable inhibition of rod/cone photoreceptors

Source: paper PMC3839535 (Nature chemical biology, 2013)
